# Laboratory results from ChEMBL document CHEMBL2157987, “Benzimidazole bearing oxadiazole and triazolo-thiadiazoles nucleus: design and synthesis as anticancer agents” (2012).
# Columns and labels:
# Assay type in all cases: functional
# RPMI-8226 = assay: Cytotoxicity against human RPMI8226 cells after 48 hrs by SRB assay; conditions: RPMI-8226, 48 h
# Summary of the method: (§1)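 Five-dose NCI-60 panel screen: cells grown in RPMI 1640 with 5% FBS and 2 mM L-glutamine, preincubated 24 h at 37 °C, 5% CO2. Five 10-fold dilutions, 0.01–100 µM, applied for 48 h. Fixed with cold TCA (10% final), stained with 0.4% SRB, absorbance read at 515 nm. GI50, TGI and LC50 were taken from log concentration versus % growth curves using time-zero plates.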
# EKVX = assay: Cytotoxicity against human EKVX cells after 48 hrs by SRB assay; summary of the method: as §1
# NCI-H522 = assay: Cytotoxicity against human NCI-H522 cells after 48 hrs by SRB assay; conditions: NCI-H522, 48 h; summary of the method: as §1
# HCT-116 = assay: Cytotoxicity against human HCT116 cells after 48 hrs by SRB assay; conditions: HCT-116, 48 h; summary of the method: as §1
# SNB-19 = assay: Cytotoxicity against human SNB19 cells after 48 hrs by SRB assay; conditions: SNB-19, 48 h
# Summary of the method: (§2)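 Cells were grown in RPMI 1640 with 5% FBS and 2 mM L-glutamine, then held 24 h at 37 °C and 5% CO2 before dosing. TCA-fixed time-zero plates were kept. Compound was dissolved in DMSO and given at five 10-fold dilutions for 48 h. Cells were fixed with cold TCA (10% final), stained with 0.4% SRB and read at 515 nm. GI50, TGI and LC50 came from Ti/Tz/control growth formulas.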
# Malme-3M = assay: Cytotoxicity against human MALME-3M cells after 48 hrs by SRB assay; summary of the method: as §1
# SK-MEL-28 = assay: Cytotoxicity against human SK-MEL-28 cells after 48 hrs by SRB assay; conditions: SK-MEL-28, 48 h; summary of the method: as §1
# UACC-257 = assay: Cytotoxicity against human UACC257 cells after 48 hrs by SRB assay; conditions: UACC-257, 48 h; summary of the method: as §2
# OVCAR-5 = assay: Cytotoxicity against human OVCAR5 cells after 48 hrs by SRB assay; conditions: OVCAR-5, 48 h; summary of the method: as §1
# NCI/ADR-RES = assay: Cytotoxicity against human NCI/ADR-RES cells after 48 hrs by SRB assay; summary of the method: as §1
# SK-OV-3 = assay: Cytotoxicity against human SKOV3 cells after 48 hrs by SRB assay; conditions: SK-OV-3, 48 h; summary of the method: as §1
# [1] = read-out: LC50 (the source's name)
# [2] = read-out: pLC50 (the source's name) (converted)
structure (smiles),measurement,setting,value
Nc1cc(Br)c(-c2nnc(CCC(=O)c3nc4ccccc4[nH]3)o2)c(Br)c1,GI50,RPMI-8226,4.17 µM
same,CC50,RPMI-8226; [1],> 100 µM
same,TGI,RPMI-8226; read-out: TGI,> 100 µM
same,CC50,RPMI-8226; [2],> 100 µM
same,TGI,RPMI-8226; read-out: pTGI,> 100 µM
same,GI50,EKVX,22.9 µM
same,CC50,EKVX; [1],> 100 µM
same,TGI,EKVX; read-out: TGI,> 100 µM
same,CC50,EKVX; [2],> 100 µM
same,TGI,EKVX; read-out: pTGI,> 100 µM
same,GI50,NCI-H522,2.88 µM
same,CC50,NCI-H522; [1],> 100 µM
same,TGI,NCI-H522; read-out: TGI,16.9 µM
same,CC50,NCI-H522; [2],> 100 µM
same,TGI,NCI-H522; read-out: pTGI (converted),17 µM
same,GI50,HCT-116,8.32 µM
same,CC50,HCT-116; [1],> 100 µM
same,TGI,HCT-116; read-out: TGI,> 100 µM
same,CC50,HCT-116; [2],> 100 µM
same,TGI,HCT-116; read-out: pTGI,> 100 µM
same,GI50,SNB-19,20 µM
same,CC50,SNB-19; [1],> 100 µM
same,TGI,SNB-19; read-out: TGI,> 100 µM
same,CC50,SNB-19; [2],> 100 µM
same,TGI,SNB-19; read-out: pTGI,> 100 µM
same,GI50,Malme-3M,2.04 µM
same,CC50,Malme-3M; [1],> 100 µM
same,TGI,Malme-3M; read-out: TGI,17.2 µM
same,CC50,Malme-3M; [2],> 100 µM
same,TGI,Malme-3M; read-out: pTGI (converted),17.4 µM
same,GI50,SK-MEL-28,6.31 µM
same,CC50,SK-MEL-28; [1],> 100 µM
same,TGI,SK-MEL-28; read-out: TGI,79 µM
same,CC50,SK-MEL-28; [2],> 100 µM
same,TGI,SK-MEL-28; read-out: pTGI (converted),79.4 µM
same,GI50,UACC-257,7.59 µM
same,CC50,UACC-257; [1],> 100 µM
same,TGI,UACC-257; read-out: TGI,> 100 µM
same,CC50,UACC-257; [2],> 100 µM
same,TGI,UACC-257; read-out: pTGI,> 100 µM
same,GI50,OVCAR-5,29.5 µM
same,LC50,OVCAR-5; read-out: LC50,> 100 µM
same,TGI,OVCAR-5; read-out: TGI,> 100 µM
same,LC50,OVCAR-5; read-out: pLC50 (converted),> 100 µM
same,TGI,OVCAR-5; read-out: pTGI,> 100 µM
same,GI50,NCI/ADR-RES,22.4 µM
same,CC50,NCI/ADR-RES; [1],> 100 µM
same,TGI,NCI/ADR-RES; read-out: TGI,> 100 µM
same,CC50,NCI/ADR-RES; [2],> 100 µM
same,TGI,NCI/ADR-RES; read-out: pTGI,> 100 µM
same,GI50,SK-OV-3,22.4 µM
same,LC50,SK-OV-3; read-out: LC50,> 100 µM
same,TGI,SK-OV-3; read-out: TGI,80.5 µM
same,LC50,SK-OV-3; read-out: pLC50 (converted),> 100 µM
same,TGI,SK-OV-3; read-out: pTGI (converted),81.3 µM
